697 NFkB inh: lowers PMA/ionomycin-induced NF-kB signal in 697 B cells; 697 B-cell NF-kB luciferase reporter, 16 h; inhibition, % at 4 µM; 0.33% of 330,000 active; in the data active means inhibition above about 35%
FGF22 binding: FGF22 (human) thermal shift binding; recombinant FGF22 thermal shift, SYPRO orange fluorescence; percent of sucrose octasulfate shift, DMSO zero; activity (Tm shift, normalised), % at 9.99 µM; 1.5% of 340,000 active;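 active means mean Tm shift, scaled 0 neutral to 100 positive control, at about 1.3% or above, every replicate too, limit read from the data; inconclusive means no clear call, values can overlap the other calls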
Target sequence (Q9HCT0 whole entry, looked up): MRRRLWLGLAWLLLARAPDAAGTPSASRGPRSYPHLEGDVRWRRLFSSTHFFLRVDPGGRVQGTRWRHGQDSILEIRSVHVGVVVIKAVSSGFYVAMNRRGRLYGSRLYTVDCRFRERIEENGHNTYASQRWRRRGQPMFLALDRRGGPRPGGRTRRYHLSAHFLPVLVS
miR122 inh: miR-122 inhibition in Huh7 cells; AID 602342; Huh7 miR-122 Renilla luciferase sensor, 48 h; neutral wells = 0, positive control = 100; activation (reporter increase), % at 12.5 µM; 0.3% of 340,000 active;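 active means mean replicate activation score at least 90 and every replicate individually at or above 90; inconclusive means only one of the two criteria met; inactive means neither criterion met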;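 further: higher luciferase means less miR-122 activity so hits act as miR-122 inhibitors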
Jurkat NFkB inh: inhibitors of the PMA/ionomycin-induced NF-kB reporter in Jurkat cells; PMA/ionomycin-induced NF-kB luciferase reporter, luminescence; inhibition, % at 4 µM; 0.53% of 330,000 active; in the data active means inhibition above about 50%
NR2E3 ag-1: activates human NR2E3 receptor; Q9Y5X4; CHO-S Gal4-NCOR/VP16-NR2E3 two-hybrid, luciferase; inhibition of corepressor binding, % at 3.98 µM; 0.35% of 360,000 active;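 active means inhibition above the mean of all tested compounds plus 3 SD, cut at about 70% in these data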;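 further: 0% = DMSO with NR2E3 transfected cells and 100% = cells lacking NR2E3 construct; higher means lower luciferase signal from less NR2E3 corepressor binding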
NR2E3 ag-2: activates human photoreceptor nuclear receptor NR2E3; GST-NR2E3/biotin-RetCOR TR-FRET, 1536-well; inhibition of corepressor binding, % at 4.78 µM; 0.12% of 320,000 active; AID 2300;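 active means percent inhibition above the cutoff of mean plus 3 SD of all tested compounds, set per screening campaign, cut at about 20% in these data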;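 further: 0% = DMSO wells and 100% = biotin wells as full block of FRET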
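Assay system: NR2E3–RetCOR corepressor complex. Quantity: 1.35 nM GST-NR2E3. Buffer or medium: pH 7.5 Tris-based buffer. Reagent: biotinylated RetCOR corepressor at 7 nM final. Schedule: 5 h at 4 °C. Detection: TR-FRET, emission read at 617 and 671 nm. Replicates: one well per compound, singlicate testing.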
* marks the source's active call; other numbers are inactive results; ? = inconclusive; . = no result shown; [ ] = dose if it differs, or a comment. In the library only some 2.2% were active in any assay of this set; here they are far more common.

SMILES | 697 NFkB inh | FGF22 binding | miR122 inh | Jurkat NFkB inh | NR2E3 ag-1 | NR2E3 ag-2
CNC[C@H]1OCCCC[C@H](C)Oc2ccc(NC(=O)Nc3cccc4ccccc34)cc2C(=O)N([C@H](C)CO)C[C@@H]1C | . | . | -1[16.7 µM] | . | . | .
CCOc1ccc(S(=O)(=O)Nc2ccc(Cl)cn2)c(C)c1C | 8 | . | 65 | -6 | 8 | 3
Cc1ccc([N+](=O)[O-])cc1S(=O)(=O)Nc1cccc(S(=O)(=O)NC2=NCCC2)c1 | 7 | 45* | 10 | 9 | 13 | .
O=C(N/N=C/c1c[nH]c2ccccc12)c1ccc([N+](=O)[O-])cc1Cl | 11 | . | -5 | 3 | -8 | 2
Cn1cc(CN2CCC(C(=O)N3CCCC3)CC2)c(-c2ccccc2F)n1 | 5 | 43* | . | 0 | 7 | -3
C[C@H](CO)N1C[C@H](C)[C@@H](CN(C)C(=O)CN(C)C)Oc2cc(C#C[C@@H](C)O)ccc2S1(=O)=O | . | 0 | -1[16.7 µM] | . | . | .
Nc1ccc(OCc2ccccc2)cc1[N+](=O)[O-] | . | 0 | . | . | -40 | .
O=S(=O)(NC1CCCCC1Oc1ccccc1)c1ccc(Cl)cc1 (configuration not stated) | 12 | 44* | 26 | 14 | -18 | 0
O=S(=O)(Nc1ccc(-c2nc3ccccc3o2)cc1)c1ccccc1 | -26 | . | -1 | -7 | -34 | 2
C[C@H](CO)N1C[C@H](C)[C@H](CN(C)Cc2ccc3c(c2)OCO3)Oc2ncc(C#CCN(C)C)cc2C1=O | . | 0 | 1[16.7 µM] | . | . | .
CS(=O)(=O)N1CCN(c2ccccc2NC(=S)NC(=O)c2cccs2)CC1 | 10 | 43* | . | -1 | -10 | 3
COc1ccc(-n2nc(C(=O)NCC(=O)Nc3cc(OC)c(OC)c(OC)c3)c3ccccc3c2=O)cc1 | 22 | 0 | -6 | 10 | -8 | 2
COCCNC(=O)C[C@@H]1C[C@H]2c3cc(NC(=O)NC4CCCCC4)ccc3O[C@H]2[C@@H](CO)O1 | . | 0 | 9[16.7 µM] | . | . | .
O=C(Nc1ccc(F)cc1)C1CC(=O)n2ncnc2N1 (configuration not stated) | 16 | 43* | -8 | -11 | 11 | -4
CCOc1cccc(-c2cc(NCCc3ccccn3)n3nccc3n2)c1 | . | 43* | -6 | . | -12 | .
CCOC(=O)c1cc(C#N)c(SCC(=O)Nc2ccc(C(C)=O)cc2)[nH]c1=O | -19 | 1.4* | . | -20 | -20 | -2
COc1ccc(-c2csc(Nc3ccc(C)cn3)n2)cc1OC | -8 | 0 | -2 | -15 | -102 | -1
CCc1ccc(S(=O)(=O)Nc2ccc(Cl)cn2)cc1 | 8 | 0 | 178* | -1 | 15 | .
Cc1ccccc1NC(=O)Nc1ccc2c(c1)C(=O)N(C)[C@H]1CC[C@H](CC(=O)O)O[C@H]1CO2 | . | 0 | 50[16.7 µM] | . | . | .
CO[C@H]1CN(C)C(=O)c2ccc(NS(C)(=O)=O)cc2OC[C@H](C)N(C(=O)c2ccc3c(c2)OCO3)C[C@@H]1C | . | . | 5[16.7 µM] | . | . | .
C[C@H]1CCCCO[C@H](CN(C)Cc2ccncc2)[C@@H](C)CN([C@@H](C)CO)C(=O)c2cc(NC(=O)C3CCCCC3)ccc2O1 | . | 0 | 6[16.7 µM] | . | . | .
CCC(=O)c1ccc(OCC(=O)N2CCCC2)c(OC)c1 | -5 | 44* | . | -5 | -4 | 0
O=C(Cc1ccccc1)Nc1ccc(NC(=O)c2ccco2)nc1 | -41 | . | -2 | -69 | -107 | -2
O=C(c1ccccn1)N1C[C@@H]2[C@H](c3ccccc31)[C@@H](CO)N2C(=O)C1CCCC1 | . | 0 | 10[16.7 µM] | . | . | .
COc1ccc(N=C2NC(=O)/C(=C\C=C\c3ccccc3)S2)cc1 | 17 | 44* | -4 | 6 | -53 | -1
O=C(c1ccc(F)cc1)N1CC2(C1)[C@H](c1ccccc1)[C@H](CO)N2Cc1ccccn1 | . | 0 | . | . | . | .
CCOC(=O)N/N=C/c1c(F)c(F)c(F)c(F)c1F | 3 | 44* | . | 10 | -17 | 3
N#C/C(=C\c1cccnc1)C(=O)Nc1ccc(C(=O)O)cc1 | -8 | 43* | 6 | 4 | 10 | 2
Cc1ccc(C(=O)O)cc1NC(=S)NC(=O)c1ccc(-c2ccccc2)cc1 | -58 | 43* | -3 | -19 | -90 | 2

Screening data as filed in PubChem BioAssay.
